Calls of active or inactive are those of the source. No cut-off for these calls is given here.

For series [1], the target named is T1, Muscarinic acetylcholine receptor M1 (Rattus norvegicus, UniProt P08482).
T1 sequence (P08482 whole entry): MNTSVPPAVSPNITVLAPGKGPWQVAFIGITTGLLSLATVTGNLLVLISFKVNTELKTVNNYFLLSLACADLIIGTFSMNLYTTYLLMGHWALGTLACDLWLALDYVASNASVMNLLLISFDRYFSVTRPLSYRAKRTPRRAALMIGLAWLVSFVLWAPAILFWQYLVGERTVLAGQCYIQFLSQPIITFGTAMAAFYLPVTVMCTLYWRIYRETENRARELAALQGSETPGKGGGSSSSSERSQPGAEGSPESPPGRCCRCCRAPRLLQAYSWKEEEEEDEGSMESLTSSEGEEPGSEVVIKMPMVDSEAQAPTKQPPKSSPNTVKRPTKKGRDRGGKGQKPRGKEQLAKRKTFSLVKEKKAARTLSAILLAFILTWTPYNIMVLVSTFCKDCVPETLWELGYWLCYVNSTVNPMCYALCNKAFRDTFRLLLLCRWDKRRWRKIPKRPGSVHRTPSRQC
Kind of series: Displacement of [3H]-NMS from Sprague-Dawley rat muscarinic M1 receptor in cortex membrane. Type of series: cell membranes.

In series [2] the target is T2, Muscarinic acetylcholine receptor M2 (Rattus norvegicus, UniProt P10980).
T2 sequence (P10980 whole entry): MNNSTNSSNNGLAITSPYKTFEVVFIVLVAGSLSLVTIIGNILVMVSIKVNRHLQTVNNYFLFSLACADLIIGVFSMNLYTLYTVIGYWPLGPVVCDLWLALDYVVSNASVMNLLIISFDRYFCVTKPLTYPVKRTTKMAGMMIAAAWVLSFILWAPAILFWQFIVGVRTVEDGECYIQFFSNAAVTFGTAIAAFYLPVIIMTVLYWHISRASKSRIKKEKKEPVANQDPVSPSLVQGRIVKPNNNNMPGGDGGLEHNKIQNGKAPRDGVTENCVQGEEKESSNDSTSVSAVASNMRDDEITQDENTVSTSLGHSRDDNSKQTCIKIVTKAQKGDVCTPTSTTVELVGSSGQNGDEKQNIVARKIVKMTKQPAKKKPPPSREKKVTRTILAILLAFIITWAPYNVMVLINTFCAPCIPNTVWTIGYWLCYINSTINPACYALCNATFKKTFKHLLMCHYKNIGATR
In words: Displacement of [3H]-NMS from Sprague-Dawley rat muscarinic M2 receptor in heart.

Series [3] addresses Muscarinic acetylcholine receptor M3 (Rattus norvegicus, UniProt P08483). Kind of series: Displacement of [3H]-NMS from Sprague-Dawley rat muscarinic M3 receptor in submandibular gland.
Series [4] relates to Rattus norvegicus. Kind of series: Bronchodilatory effect in Sprague-Dawley rat assessed as inhibition of CCh-induced bronchoconstriction at 0.5 ug/kg, it after 0.25 hrs. Type of series: functional. In a few lines: (§1)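 Male Sprague-Dawley rats (250–400 g) anaesthetised with pentobarbital sodium (50 mg/kg i.p.), tracheally cannulated, given pancuronium bromide 0.2 mg/kg i.v. Compound given intratracheally at 0.5 μg/kg; CCh 30 μg/kg challenge at 0.25, 0.5, 2 or 24 h post-dose; airway pressure by pressure transducer. Inhibition expressed as mean percentage of control value, n = 3.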

Series [5] has as its system Rattus norvegicus. In words: Bronchodilatory effect in Sprague-Dawley rat assessed as inhibition of CCh-induced bronchoconstriction at 0.5 ug/kg, it after 0.5 hrs. The series is classed as functional. In a few lines:
as §1

Series [6] concerns Rattus norvegicus. Kind of series: Bronchodilatory effect in Sprague-Dawley rat assessed as inhibition of CCh-induced bronchoconstriction at 0.5 ug/kg, it after 2 hrs. The series is classed as functional. In a few lines: as §1
In series [7] the test system is Rattus norvegicus. Kind of series: Bronchodilatory effect in it dosed Sprague-Dawley rat assessed as inhibition of CCh-induced bronchoconstriction after 24 hrs. The series is classed as functional. The settings on record: read-out: ID50 (the source's name). In a few lines:
(§2)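 Anaesthetised, cannulated male Sprague-Dawley rats dosed once intratracheally; 24 h later CCh (30 μg/kg) given, with bronchoconstriction (airway pressure via transducer) and salivation (net weight gain of cotton balls in oral cavity) recorded together in the same animal.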

Series [8] is filed under the species Rattus norvegicus. Kind of series: Ratio of ID50 for effect on CCh-induced salivation in Sprague-Dawley rat to ID50 for inhibition of CCh-induced bronchoconstriction Sprague-Dawley rat.
Series [9] is filed under the species Rattus norvegicus. In words: Effect on CCh-induced salivation in Sprague-Dawley rat after 24 hrs. The settings on record: in vivo. The series is classed as ADME, organism-based. In a few lines: as §2
Series [10] concerns Rattus norvegicus. In words: Bronchodilatory effect in Sprague-Dawley rat assessed as inhibition of CCh-induced bronchoconstriction at 0.5 ug/kg, it after 24 hrs. Type of series: functional. In a few lines:
as §1

Series [11] addresses Muscarinic acetylcholine receptor M3 (Rattus norvegicus) (UniProt P08483). In words: Displacement of [3H]-NMS from Sprague-Dawley rat muscarinic M3 receptor in submandibular gland measured after single/double washout.
The subject of series [12] is Lung. In words: Drug uptake in it dosed Sprague-Dawley rat lung after 24 hrs. The series is classed as ADME, organism-based. As to conditions: in vivo, inhaled_or_intranasal.
A short description of series [13]: Drug uptake in it dosed Sprague-Dawley rat submandibular gland after 24 hrs. Type of series: ADME, organism-based. The settings on record: in vivo.
The subject of series [14] is Rattus norvegicus. In words: Bronchodilatory effect in it dosed Sprague-Dawley rat assessed as inhibition of CCh-induced bronchoconstriction at 15 mins to 1 hr. The series is classed as functional, organism-based.

Muscarinic acetylcholine receptor M3, sequence (P08483 whole entry): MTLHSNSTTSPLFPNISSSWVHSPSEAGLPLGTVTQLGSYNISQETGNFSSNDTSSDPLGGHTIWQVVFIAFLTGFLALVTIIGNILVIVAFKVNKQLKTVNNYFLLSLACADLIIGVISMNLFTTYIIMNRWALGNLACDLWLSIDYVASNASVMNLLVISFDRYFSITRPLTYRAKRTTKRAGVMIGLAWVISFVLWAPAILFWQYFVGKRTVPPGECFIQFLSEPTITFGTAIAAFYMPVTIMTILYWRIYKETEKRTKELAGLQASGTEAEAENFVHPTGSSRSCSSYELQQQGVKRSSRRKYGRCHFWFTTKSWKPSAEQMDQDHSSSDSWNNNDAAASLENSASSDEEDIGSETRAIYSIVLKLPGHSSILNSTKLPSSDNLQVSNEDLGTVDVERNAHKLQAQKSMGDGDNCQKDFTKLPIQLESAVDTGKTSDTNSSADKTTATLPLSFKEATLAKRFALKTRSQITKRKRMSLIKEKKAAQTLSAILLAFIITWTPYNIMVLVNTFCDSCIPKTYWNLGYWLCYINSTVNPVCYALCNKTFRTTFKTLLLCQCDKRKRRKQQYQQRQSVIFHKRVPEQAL
Muscarinic acetylcholine receptor M3 (Rattus norvegicus), sequence (P08483 whole entry, looked up): as the sequence (P08483 whole entry) above

As for `O=C(Nc1ccsc1-c1ccccc1)O[C@@H]1CN2CCC1CC2`, the Ki in series [1] came out at 4.6 nM; in series [2], 13 nM; in series [3], 4 nM.
The matching figures for `C[N+]12CCC(OC(=O)Nc3ncsc3-c3cccc(C(F)(F)F)c3)(CC1)CC2`: 2.3 nM, 14 nM and 1.8 nM.
The corresponding values for `C[N+]12CCC(OC(=O)Nc3ncsc3-c3cc(Cl)cc(Cl)c3)(CC1)CC2` are 0.12 nM, 0.64 nM and 0.12 nM.
Turning to `O=C(Nc1scnc1-c1ccccc1)O[C@H]1CN2CCC1CC2`, the inhibition constant (Ki) in series [1] came to 8.7 nM; in series [2], 39 nM; in series [3], 12 nM.
As for `C[N+]12CCC(CC1)[C@@H](OC(=O)Nc1ncsc1-c1cccc(Cl)c1)C2`, the Ki came out at 0.31 nM in [1], 1.2 nM in series [2] and 0.25 nM in [3]. The inhibition in vivo at 0.0005 mg/kg was determined as 64% in series [4], 64% in [5] and 50% in series [6].
On to `O=C(O[C@H]1C[N+]2(CCCOc3ccccc3)CCC1CC2)C(O)(c1cccs1)c1cccs1.[Br-]` [ACLIDINIUM BROMIDE], for which the ED50 in [7] was 0.4 µg/kg. In [8], the Ratio amounted to 24. For the same compound, the ID50 in series [9] was determined as 9.4 µg/kg.
For `C[N+]12CCC(OC(=O)Nc3ncsc3-c3ccccc3)(CC1)CC2`, the Ki in series [1] turned out to be 0.055 nM; in [2] it was 0.12 nM; in series [3] it was 0.064 nM. In [10], the inhibition in vivo at 0.0005 mg/kg was determined as 61%.
As for `O=C(Nc1ncsc1-c1ccccc1)O[C@H]1CN2CCC1CC2`, the Ki was 0.75 nM in series [1], 1.9 nM in series [2] and 0.93 nM in series [3].
On to `CC(C)[N+]1(C)C2CCC1CC(OC(=O)C(CO)c1ccccc1)C2` (stereo not drawn), for which the inhibition in vivo at 0.0005 mg/kg in [4] came to 70%; in series [5], 85%; in series [6] it was 83%; in [10] it was 15%. For the same compound, the inhibition result in [11] was “inactive”.
Regarding `C[N+]12CCC(OC(=O)Nc3ncsc3-c3cccc(Cl)c3)(CC1)CC2.[Br-]`, in series [7], the ED50 turned out to be 0.08 µg/kg. For the same compound, the Ratio in series [8] was found to be 53. The same compound came in with an ID50 in series [9] of 4.2 µg/kg. For the same compound, the Drug uptake entry in series [12] and in series [13] was “Active” throughout.
Turning to `O=C(Nc1ccsc1-c1ccccc1)OC12CCN(CC1)CC2`, the figures for the Ki in [1], in [2] and in series [3] were 0.095 nM, 0.46 nM and 0.056 nM, respectively.
On to `O=C(Nc1ccccc1-c1ccccc1)OC12CCN(CC1)CC2`, for which the Ki in [1] stood at 0.32 nM; in [2] it was 3.8 nM; in series [3], 0.14 nM.
The corresponding values for `O=C(Nc1ncoc1-c1ccccc1)O[C@H]1CN2CCC1CC2` are 8.7 nM, 59 nM and 9.7 nM.
Take `C[N+]12CCC(OC(=O)Nc3ccsc3-c3ccccc3)(CC1)CC2`: the values for the Ki in series [1], in series [2] and in series [3] were 0.02 nM, 0.027 nM and 0.02 nM, respectively. The inhibition in vivo at 0.0005 mg/kg in series [4] was determined as 42%; in series [5] it was 78%; in [6] it was 86%.
For the compound `C[N+]12CCC(OC(=O)Nc3ncsc3-c3ccc(F)cc3)(CC1)CC2`, the Ki in [1] is 0.073 nM; in series [2] it was 0.21 nM; in series [3] it was 0.1 nM.
The matching figures for `O=C(Nc1ccsc1-c1ccccc1)O[C@H]1CN2CCC1CC2`: 0.19 nM, 0.82 nM and 0.19 nM.
On to `C[N+]1(C)[C@@H]2C[C@@H](OC(=O)C(O)(c3cccs3)c3cccs3)C[C@H]1[C@@H]1O[C@@H]12.O.[Br-]` [TIOTROPIUM BROMIDE], for which the figures for the Ki in [1], in series [2] and in [3] were 0.16 nM, 0.15 nM and 0.3 nM, respectively. Besides, the inhibition in vivo at 0.0005 mg/kg in series [4] was 44%; in series [5], 59%; in series [6], 83%; in series [10], 78%. Further, the ED50 in series [7] stood at 0.12 µg/kg. Besides, the Ratio in [8] was 16. This compound yielded an ID50 in series [9] of 1.9 µg/kg. Besides, the inhibition result in [11] is “Active”. The Drug uptake result in series [12] and in [13] was “Active” each time.
With `O=C(Nc1sccc1-c1ccccc1)OC12CCN(CC1)CC2`, the Ki in [1] turned out to be 0.33 nM; in [2] it was 1.4 nM; in series [3] it was 0.12 nM.
Regarding `O=C(Nc1ncsc1-c1ccccc1)OC12CCN(CC1)CC2`, the Ki in series [1] was 0.39 nM; in series [2] it was 0.8 nM.
In the case of `O=C(Nc1cscc1-c1ccccc1)OC12CCN(CC1)CC2`, the Ki is 0.51 nM in series [1], 3.6 nM in [2] and 0.21 nM in [3].
As for `C[N+]12CCC(OC(=O)Nc3ncsc3-c3cccc(Cl)c3)(CC1)CC2` [listing 1 of 2 here], the results for the Ki in [1], in [2] and in [3] were 0.041 nM, 0.053 nM and 0.049 nM, respectively. Besides, the inhibition in vivo at 0.0005 mg/kg in series [4] stood at 67%; in [5] it was 67%; in series [6], 84%; in series [10] it was 82%.
`C[N+]12CCC(OC(=O)Nc3ncsc3-c3cccc(Cl)c3)(CC1)CC2` [listing 2 of 2 here]: the inhibition result in [11] was “inactive”. In addition, the inhibition result in series [14] is “Active”.
As to `C[N+]1(C)CCC(OC(=O)C(O)(c2ccccc2)C2CCCC2)C1.[Br-]` (stereo not drawn) [GLYCOPYRRONIUM BROMIDE], the ED50 in series [7] stood at 3.4 µg/kg. Also, the inhibition result in series [14] was “Active”.
With `C[N+]12CCC(CC1)[C@@H](OC(=O)Nc1ncsc1-c1ccccc1)C2`, the values for the Ki in [1], in series [2] and in series [3] were 0.37 nM, 1.2 nM and 0.37 nM, respectively. The inhibition in vivo at 0.0005 mg/kg came to 74% in series [4], 62% in series [5], 54% in series [6] and 14% in series [10].

Values taken from ChEMBL document CHEMBL3297703, “Novel quinuclidinyl heteroarylcarbamate derivatives as muscarinic receptor antagonists” (Bioorg Med Chem, 2014).
